Data taken from ChEMBL document CHEMBL3826951, “Discovery of Benzocycloalkane Derivatives Efficiently Blocking Bacterial Virulence for the Treatment of Methicillin-Resistant S. aureus (MRSA) Infections by Targeting Diapophytoene Desaturase (CrtN)” (J Med Chem, 2016).
The source made the active and inactive calls. The calls are words filed in the database; no cut-off is given here.

How the values were obtained:
[1] = test system: Staphylococcus aureus; experiment: (§1) Attenuation of methicillin-resistant Staphylococcus aureus Mu 50 virulence in BALB/c mouse systemic infection model assessed as decrease in bacterial survival in liver at 200 mg/kg, ip administered every 12 hrs for 108 hrs followed by bacterial challenge after first 12 hrs of compound dosing measured 5 days post infection; format: functional, Mu50
In short: (§2)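 Female BALB/c mice, 6-8 weeks old. Dosed ip every 12 h for 108 h. Challenged with 100 µL at 12 h: 1.6 × 10^8 CFU Mu50 or 4 × 10^7 CFU USA400 MW2. Sacrificed 5 days post-infection. Livers and kidneys homogenised in PBS/0.1% Triton X-100, serially plated on TSA, CFU counted; two-tailed Mann-Whitney.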

[2] = test system: Staphylococcus aureus; experiment: as §1, with “USA400 MW2” for “Mu 50”, “burden” for “survival”; format: functional; in short: as §2
[3] = test system: Staphylococcus aureus; experiment: as §1, with “USA400 MW2” for “Mu 50”, “burden” for “survival”, “50” for “200”; format: functional; in short: as §2
[4] = test system: Staphylococcus aureus; experiment: as §1, with “50” for “200”; format: functional; conditions: Mu50; in short: as §2
[5] = test system: Staphylococcus aureus; experiment: as §1, with “kidney” for “liver”; format: functional, Mu50; in short: as §2
[6] = test system: Staphylococcus aureus; experiment: as §1, with “kidney” for “liver”, “50” for “200”; format: functional; conditions: Mu50; in short: as §2
[7] = target: T1, 4,4'-diapophytoene synthase (Staphylococcus aureus, UniProt A9JQL9); experiment: Inhibition of Staphylococcus aureus ATCC 27659 full length His-tagged dehydrosqualene synthase expressed in Escherichia coli BL21 (DE3) cells assessed as reduction in staphyloxanthin pigment formation after 72 hrs by spectrophotometric analysis
T1 sequence (A9JQL9 whole entry): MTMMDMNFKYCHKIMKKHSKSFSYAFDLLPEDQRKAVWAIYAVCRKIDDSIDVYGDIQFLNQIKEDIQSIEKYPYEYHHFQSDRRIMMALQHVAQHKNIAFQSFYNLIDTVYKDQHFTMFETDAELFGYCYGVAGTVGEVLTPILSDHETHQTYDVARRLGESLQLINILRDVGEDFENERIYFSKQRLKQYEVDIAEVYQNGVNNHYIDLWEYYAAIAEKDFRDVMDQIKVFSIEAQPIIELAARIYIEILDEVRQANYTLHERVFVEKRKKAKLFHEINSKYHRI

SMILES: O=P([O-])([O-])C(CCCc1cccc(Oc2ccccc2)c1)S(=O)(=O)[O-].[K+].[K+].[K+] (configuration not stated)
- Activity [1]: 2.84 log10CFU
- Activity [2]: 1.59 log10CFU
- Activity [3]: inactive
- Activity [4]: Active
- Activity [5]: 0.3 log10CFU
- Activity [6]: inactive
- IC50 [7]: 83.4 nM
